Bioassay records deposited in PubChem BioAssay by several laboratories.
IDE inh – inhibitors of human insulin-degrading enzyme in cells; HEK cells, FAbetaB cleavage, fluorescence polarization; inhibition, % at 5.59 µM; actives 0.41% (n = 320,000); AID 434962;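 active = percent inhibition above the average of all tested compounds plus 3 SD, set per screening campaign, cut at about 16% in these data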;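 note: IDE supplied by intact live HEK cells; FP after avidin binding of uncleaved biotin substrate so inhibition keeps polarization high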
UBC13 inh – blocks human UBC13 polyubiquitin chain formation; TR-FRET; inhibition, % at 20 µM; actives 0.47% (n = 330,000); AID 485273; in the data active = inhibition above about 45%, passing the limit was not always enough
procasp3 activ – procaspase-3 (human) activation | actives 0.11% (n = 330,000) | AID 463141 | activation, % at 8.5 µM | recombinant procaspase-3 D3A, Ac-DEVD-pNA absorbance 405 nm | P42574;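 active = activation above the mean of all tested compounds plus 3 SD, cut at about 21% in these data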
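Assay system – Procaspase-3 D3A mutant · Benchmarks – DMSO low control, extra-enzyme high control · Technique – 405 nm absorbance of p-nitroaniline, reads at 0 and 120 min · Doses – 8.5 µM nominal · Measure – % activation between DMSO and enzyme-spiked controls · Also added – Ac-DEVD-pNA chromogenic peptide substrate · Schedule – 1 h compound preincubation, 2 h substrate hydrolysis at 25 °C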
PHOSPHO1 inh – blocks human PHOSPHO1 phosphatase activity | recombinant PHOSPHO1, absorbance phosphatase assay | inhibition, % at 13.3 µM | actives 1.1% (n = 290,000) | AID 1565; in the data active = inhibition above about 60%
IDE cell activ – IDE (human) activation, cell-based. activation, % at 5.96 µM. P14735. HEK cells, FAbeta-B cleavage, fluorescence polarization; 0% vehicle, 100% cell-free pure enzyme wells. actives 0.073% (n = 340,000). AID 493087;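 active = activation above the mean of all tested compounds plus 3 SD, set per screening campaign, cut at about 17% in these data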
proCasp7 act – counter-screen for procaspase-3 activators: activators of human procaspase-7; actives 0.093% (n = 330,000); P55210; activation, % at 8.5 µM; recombinant procaspase-7, Ac-DEVD-pNA absorbance 405 nm; D23A/D198A/D206A triple mutant, cannot self-cleave; scale: DMSO 0, 5 µM enzyme 100;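 active = percent activation above the screen-wide mean plus 3 SD, cut at about 25% in these data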
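Assay system: Uncleavable procaspase-7 mutant enzyme; Input: 2 µM procaspase-7 mutant as dispensed; Also added: DEVD-pNA substrate; Medium: Zinc-free HEPES pH 7.4 with 300 mM NaCl, 0.01% Triton X-100; Timing: 1 h compound preincubation, 2 h substrate cleavage, 25 °C; Measured by: Epi-absorbance of released pNA at 405 nm, two timepoints.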
Casp3 UBC13 ctr – caspase-3 inhibition (UBC13 counter-screen); inhibition, % at 20 µM; shares compounds with UBC13 inh; actives 4% (n = 1,400); Recombinant caspase-3, Caspase-Glo 3/7 luminescence, 60 min; AID 488856;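 active = mean inhibition across replicates above about 26%, limit read from the data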
Target sequence (P42574 whole entry, looked up): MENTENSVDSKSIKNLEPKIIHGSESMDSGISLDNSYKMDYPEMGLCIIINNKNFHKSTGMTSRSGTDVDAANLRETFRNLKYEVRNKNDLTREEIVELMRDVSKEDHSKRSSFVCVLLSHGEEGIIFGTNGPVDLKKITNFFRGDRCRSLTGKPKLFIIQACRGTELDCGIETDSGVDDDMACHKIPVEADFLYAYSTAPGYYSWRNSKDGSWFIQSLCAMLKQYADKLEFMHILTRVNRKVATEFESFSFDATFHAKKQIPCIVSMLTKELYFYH
UBC13 conf – human UBC13 polyubiquitin inhibition, confirmed. shares compounds with UBC13 inh. UBC13 polyubiquitination, TR-FRET, biochemical. inhibition, % at 10 µM. actives 68% (n = 1,400). AID 488859; in the data active = inhibition above about 45%
Numbers stand for hits; 0 = inactive; - = no result shown. In the library only some 1.9% were active in any assay of this set; here they are far more common.

SMILES | IDE inh | UBC13 inh | procasp3 activ | PHOSPHO1 inh | IDE cell activ | proCasp7 act | Casp3 UBC13 ctr | UBC13 conf
Clc1ccc(COC(Cn2ccnc2)c2ccc(Cl)cc2Cl)cc1 (stereo not given) | 0 | 49.6 | 0 | 0 | 0 | 0 | 0 | 0
CCOP(=S)(OCC)N1CC1 | - | - | - | - | 0 | - | - | -
Cc1ccc(C(=O)N[C@@H](C)CN2C3=NC[C@H](Cc4ccccc4)N3C[C@H]2Cc2ccc(O)cc2)cc1Br | 0 | 65.1 | 0 | 0 | - | 0 | 0 | 64.6
COc1cccc2cc(-c3cc(=O)oc4ccc(OC(=O)N(C)C)cc34)oc12 | 0 | 0 | 0 | 0 | 0 | 0 | - | -
COC(=O)C1=C(c2cc3ccccc3o2)C[C@@H]2CC[C@H]1N2C(=O)N1CCOCC1 | 0 | 0 | 0 | - | 0 | 0 | - | -
O=C1C(=O)N(c2ccccc2)P(=O)(N(CCCl)CCCl)N1c1ccccc1 | - | - | - | - | 0 | - | - | -
COC(=O)C1=C(c2ccc(OC)c(OC)c2)C[C@@H]2CC[C@H]1N2C(=O)NCc1cccc2ccccc12 | 0 | 0 | 0 | - | 0 | 0 | - | -
Cc1ccc(C(=O)N[C@@H](C)CN2C3=NC[C@@H](Cc4ccccc4)N3C[C@H]2Cc2ccc(O)cc2)cc1Br | 0 | 77.0 | 0 | 0 | - | 0 | 0 | 75.7
CCCCCCCSc1cc(OC)c(CCN(C)C)cc1OC | 0 | 49.9 | 0 | 0 | 0 | 0 | 0 | 56.1
CNCC(O)c1cc(OCc2ccccc2)c(OCc2ccccc2)cc1F (stereo not given) | 0 | 52.6 | 0 | - | 0 | 0 | 0 | 0
